From ChEMBL document CHEMBL1129329, “Structure-activity studies of 6-substituted decahydroisoquinoline-3-carboxylic acid AMPA receptor antagonists. 2. Effects of distal acid bioisosteric substitution, absolute stereochemical preferences, and in vivo activity” (J Med Chem, 1996)

Legend:
[1] = molecular target: Glutamate NMDA receptor; assay: Affinity of [3H]-CGS- 19755 radioligand to rat N-methyl-D-aspartate (NMDA) receptor; format: protein-complex assay
[2] = molecular target: Glutamate receptor ionotropic, kainate; assay: Binding affinity against Ionotropic glutamate receptor kainate using [3H]-Kainic acid 19755 radioligand; format: protein-complex assay
Procedure, shortened: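 Displacement of radioligand binding in rat cortical tissue: [3H]AMPA for AMPA sites, [3H]kainic acid for kainate sites. Assays run in triplicate unless otherwise indicated; some IC50 values come from a single assay.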

[3] = molecular target: Glutamate receptor ionotropic, kainate; assay: Compound was tested for Ionotropic glutamate receptor kainate antagonistic activity by measuring its ability to inhibit depolarizations induced by 10 uM kainic acid in rat cortical slice preparation.; format: functional
[4] = molecular target: T1, Glutamate receptor ionotropic, AMPA (Rattus norvegicus, UniProt P19490+P19491+P19492+P19493); assay: Binding affinity against Ionotropic glutamate receptor AMPA using [3H]AMPA 19755 radioligand; format: protein-complex assay
[5] = molecular target: T1, Glutamate receptor ionotropic, AMPA; assay: Compound was tested for Ionotropic glutamate receptor AMPA antagonistic activity by measuring its ability to inhibit depolarizations induced by 40 uM AMPA in rat cortical slice preparation.; format: functional
[6] = molecular target: Glutamate NMDA receptor; assay: Compound was tested for NMDA receptor antagonistic activity by measuring its ability to inhibit depolarizations induced by 40 uM NMDA in rat cortical slice preparation.; format: functional
[7] = molecular target: Glutamate NMDA receptor; assay: Antagonism at NMDA receptor by inhibition of depolarizations induced by 40 uM NMDA in rat cortical slice preparation.; format: functional
[8] = molecular target: T1, Glutamate receptor ionotropic, AMPA; assay: Antagonism at AMPA receptor by inhibition of depolarizations induced by 40 uM AMPA in rat cortical slice preparation.; format: functional
[9] = molecular target: Glutamate receptor ionotropic, kainate; assay: Antagonism at Ionotropic glutamate receptor kainate by inhibition of depolarizations induced by 10 uM kainic acid in rat cortical slice preparation.; format: functional
[10] = system: Mus musculus; assay: (§1) Effective dose to produce neurological impairments in mice using the horizontal screen assay, administered intraperitoneally; format: functional; details: ip
Procedure, shortened: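 Mice dosed ip 30 min beforehand are placed on a horizontal screen, which is then turned upside down. Unimpaired mice climb back to the top within 2 min.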

[11] = system: Mus musculus; assay: Effective dose to block maximal electroshock-induced convulsions in mice, administered intraperitoneally; format: functional; details: ip
[12] = system: Mus musculus; assay: Effective dose to block ATPA-induced muscle rigidity in mice at a dose of 30 mg/kg administered intraperitoneally; details: ip
[13] = molecular target: Glutamate receptor ionotropic, AMPA (Rattus norvegicus, UniProt P19491+P19492+P19493+P19490); assay: Compound was tested for AMPA receptor antagonistic activity by measuring its ability to inhibit depolarizations induced by 40 uM AMPA in rat cortical slice preparation; agonist; format: functional
[14] = system: Mus musculus; assay: as §1; format: functional; details: ip; remark: listed apart in the source
Procedure, shortened: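 Mice dosed intraperitoneally 30 min before testing were placed on a horizontal screen, which was then turned upside down. Unimpaired mice climb back to the top within 2 min; failure indicates neurological impairment. This was done before MES testing.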

Glutamate receptor ionotropic, AMPA (Rattus norvegicus, UniProt P19491+P19492+P19493+P19490), sequence (P19491 whole entry): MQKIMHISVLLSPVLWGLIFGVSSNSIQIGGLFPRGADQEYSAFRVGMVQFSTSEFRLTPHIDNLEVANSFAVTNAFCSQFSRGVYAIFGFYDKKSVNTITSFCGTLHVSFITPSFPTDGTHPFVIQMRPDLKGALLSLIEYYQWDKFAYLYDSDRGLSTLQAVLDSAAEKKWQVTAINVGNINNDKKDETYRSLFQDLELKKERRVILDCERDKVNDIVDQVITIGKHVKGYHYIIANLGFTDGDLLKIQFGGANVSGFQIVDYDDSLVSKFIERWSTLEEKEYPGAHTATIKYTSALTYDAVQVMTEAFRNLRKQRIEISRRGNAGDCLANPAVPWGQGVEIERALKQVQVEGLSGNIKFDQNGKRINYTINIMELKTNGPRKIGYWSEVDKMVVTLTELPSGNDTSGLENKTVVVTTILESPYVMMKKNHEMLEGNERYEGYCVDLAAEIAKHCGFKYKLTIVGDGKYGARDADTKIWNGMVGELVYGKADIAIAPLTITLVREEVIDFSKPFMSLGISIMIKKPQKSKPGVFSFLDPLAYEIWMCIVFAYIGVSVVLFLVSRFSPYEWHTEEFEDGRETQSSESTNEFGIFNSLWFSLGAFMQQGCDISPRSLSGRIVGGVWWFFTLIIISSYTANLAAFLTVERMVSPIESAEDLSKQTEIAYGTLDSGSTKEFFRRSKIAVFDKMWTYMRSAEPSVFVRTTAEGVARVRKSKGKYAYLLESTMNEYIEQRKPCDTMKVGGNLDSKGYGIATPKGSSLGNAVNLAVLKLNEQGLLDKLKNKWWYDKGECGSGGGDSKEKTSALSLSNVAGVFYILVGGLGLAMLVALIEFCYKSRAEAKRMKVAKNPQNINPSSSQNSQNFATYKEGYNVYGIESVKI
Glutamate receptor ionotropic, AMPA (Rattus norvegicus, UniProt P19491+P19492+P19493+P19490), sequence (P19492 whole entry): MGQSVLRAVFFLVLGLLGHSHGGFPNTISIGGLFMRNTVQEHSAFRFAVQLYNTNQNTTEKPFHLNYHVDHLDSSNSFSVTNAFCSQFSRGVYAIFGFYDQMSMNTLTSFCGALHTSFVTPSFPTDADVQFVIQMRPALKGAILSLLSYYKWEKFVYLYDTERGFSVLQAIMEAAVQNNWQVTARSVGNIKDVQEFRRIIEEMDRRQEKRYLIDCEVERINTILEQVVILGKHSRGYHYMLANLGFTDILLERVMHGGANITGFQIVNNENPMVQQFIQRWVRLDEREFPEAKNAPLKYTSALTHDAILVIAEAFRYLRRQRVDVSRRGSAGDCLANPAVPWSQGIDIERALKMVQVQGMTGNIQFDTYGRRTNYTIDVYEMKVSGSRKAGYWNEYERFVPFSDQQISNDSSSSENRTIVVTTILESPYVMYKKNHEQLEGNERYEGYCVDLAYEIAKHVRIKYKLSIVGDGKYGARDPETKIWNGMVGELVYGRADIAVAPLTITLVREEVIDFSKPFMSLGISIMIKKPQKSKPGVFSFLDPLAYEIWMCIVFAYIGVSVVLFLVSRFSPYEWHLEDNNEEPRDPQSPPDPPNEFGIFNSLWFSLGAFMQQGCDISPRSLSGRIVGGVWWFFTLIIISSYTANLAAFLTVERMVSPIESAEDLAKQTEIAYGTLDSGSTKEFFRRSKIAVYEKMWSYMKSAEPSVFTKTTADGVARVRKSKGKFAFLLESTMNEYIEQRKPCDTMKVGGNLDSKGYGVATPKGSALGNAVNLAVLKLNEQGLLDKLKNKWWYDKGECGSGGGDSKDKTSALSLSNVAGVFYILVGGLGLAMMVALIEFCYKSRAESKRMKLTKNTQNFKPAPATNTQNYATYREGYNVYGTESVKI
Glutamate receptor ionotropic, AMPA (Rattus norvegicus, UniProt P19491+P19492+P19493+P19490), sequence (P19493 whole entry): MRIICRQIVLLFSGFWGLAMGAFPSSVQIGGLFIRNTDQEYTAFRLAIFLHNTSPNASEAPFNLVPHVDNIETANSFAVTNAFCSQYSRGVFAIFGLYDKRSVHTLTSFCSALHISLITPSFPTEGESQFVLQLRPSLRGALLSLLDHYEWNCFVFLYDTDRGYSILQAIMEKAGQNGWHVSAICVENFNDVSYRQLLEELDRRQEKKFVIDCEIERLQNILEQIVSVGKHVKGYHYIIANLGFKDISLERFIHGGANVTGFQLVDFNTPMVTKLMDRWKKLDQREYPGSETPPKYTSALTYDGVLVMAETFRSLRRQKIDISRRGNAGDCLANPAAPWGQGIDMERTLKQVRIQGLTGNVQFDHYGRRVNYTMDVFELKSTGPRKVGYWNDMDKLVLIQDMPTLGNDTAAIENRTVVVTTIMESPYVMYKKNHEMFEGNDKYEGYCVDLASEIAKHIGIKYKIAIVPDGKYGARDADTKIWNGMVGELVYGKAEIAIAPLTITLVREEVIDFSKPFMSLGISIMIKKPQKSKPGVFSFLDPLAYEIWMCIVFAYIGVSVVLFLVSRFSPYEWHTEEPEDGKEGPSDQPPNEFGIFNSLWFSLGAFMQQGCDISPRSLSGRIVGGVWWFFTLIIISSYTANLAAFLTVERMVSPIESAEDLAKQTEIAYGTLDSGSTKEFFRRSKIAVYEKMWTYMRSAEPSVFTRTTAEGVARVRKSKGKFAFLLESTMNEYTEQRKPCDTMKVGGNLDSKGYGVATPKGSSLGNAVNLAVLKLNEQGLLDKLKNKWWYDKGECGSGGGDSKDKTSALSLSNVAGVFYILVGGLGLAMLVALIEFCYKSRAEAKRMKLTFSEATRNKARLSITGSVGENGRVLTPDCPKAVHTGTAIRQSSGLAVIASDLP
Glutamate receptor ionotropic, AMPA (Rattus norvegicus, UniProt P19491+P19492+P19493+P19490), sequence (P19490 whole entry): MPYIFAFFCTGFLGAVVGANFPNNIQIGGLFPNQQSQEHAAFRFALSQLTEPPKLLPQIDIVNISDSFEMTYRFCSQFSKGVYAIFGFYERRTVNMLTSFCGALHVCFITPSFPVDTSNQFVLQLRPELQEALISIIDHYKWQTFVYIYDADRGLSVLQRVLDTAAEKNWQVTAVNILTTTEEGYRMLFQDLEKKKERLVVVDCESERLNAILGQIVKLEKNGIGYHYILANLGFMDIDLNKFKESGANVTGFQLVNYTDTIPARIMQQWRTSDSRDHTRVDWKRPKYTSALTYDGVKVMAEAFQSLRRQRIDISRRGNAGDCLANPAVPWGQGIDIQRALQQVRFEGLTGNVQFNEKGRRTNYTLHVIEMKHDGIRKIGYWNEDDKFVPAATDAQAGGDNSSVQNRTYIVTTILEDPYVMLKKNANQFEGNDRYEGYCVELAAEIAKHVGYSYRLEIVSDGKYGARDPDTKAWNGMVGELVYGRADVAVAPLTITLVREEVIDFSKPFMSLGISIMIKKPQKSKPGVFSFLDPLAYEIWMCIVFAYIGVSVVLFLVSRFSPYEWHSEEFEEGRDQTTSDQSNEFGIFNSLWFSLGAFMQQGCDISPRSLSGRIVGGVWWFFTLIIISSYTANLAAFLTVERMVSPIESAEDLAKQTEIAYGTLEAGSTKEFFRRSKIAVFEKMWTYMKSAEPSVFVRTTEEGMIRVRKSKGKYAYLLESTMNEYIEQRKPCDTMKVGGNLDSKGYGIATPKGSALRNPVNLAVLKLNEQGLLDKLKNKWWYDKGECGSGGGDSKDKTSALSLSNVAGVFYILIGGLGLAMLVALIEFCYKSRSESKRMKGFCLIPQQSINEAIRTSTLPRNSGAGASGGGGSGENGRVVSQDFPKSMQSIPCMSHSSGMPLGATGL

| SMILES | IC50 [1] | IC50 [2] | IC50 [3] | IC50 [4] | IC50 [5] | IC50 [6] | IC50 [7] | IC50 [8] | IC50 [9] | IC50 [13] | ED50 [10] | ED50 [11] | ED50 [12] | ED50 [14] |
| --- | --- | --- | --- | --- | --- | --- | --- | --- | --- | --- | --- | --- | --- | --- |
| O=C(O)[C@@H]1C[C@H]2C[C@@H](CSc3nc[nH]n3)CC[C@H]2CN1 | > 10 µM | > 10 µM | > 100 µM | > 10 µM | 68.8 µM | > 100 µM | – | – | – | – | – | – | – | – |
| O=C(O)[C@H]1C[C@@H]2C[C@H](CS(=O)(=O)c3nc[nH]n3)CC[C@@H]2CN1 | 60.9 µM | > 100 µM | – | 23.6 µM | – | – | – | – | – | – | – | – | – | – |
| CCOC(=O)[C@@H]1C[C@H]2C[C@@H](CCc3cc(OC)no3)CC[C@H]2CN1C(=O)OC | > 100 µM | – | – | – | – | – | > 100 µM | – | – | – | – | – | – | – |
| CCOC(=O)[C@@H]1C[C@H]2C[C@@H](CCC(=O)NS(=O)(=O)c3ccccc3)CC[C@H]2CN1C(=O)OC | > 100 µM | > 100 µM | – | > 100 µM | – | – | > 100 µM | > 100 µM | > 100 µM | – | – | – | – | – |
| CCOC(=O)[C@@H]1C[C@H]2C[C@@H](CCP(=O)(OCC)OCC)CC[C@H]2CN1C(=O)OC | > 100 µM | – | – | > 100 µM | – | – | > 100 µM | > 100 µM | > 100 µM | – | – | – | – | – |
| CCOC(=O)[C@@H]1C[C@H]2C[C@@H](CCC(=O)NS(C)(=O)=O)CC[C@H]2CN1C(=O)OC | > 100 µM | > 100 µM | – | > 100 µM | – | – | > 100 µM | > 100 µM | > 100 µM | – | – | – | – | – |
| O=C(O)[C@@H]1C[C@H]2C[C@H](CCP(=O)(O)O)CC[C@H]2CN1 | > 10 µM | – | – | > 10 µM | – | – | > 100 µM | > 100 µM | > 100 µM | – | – | – | – | – |
| O=C(O)[C@H]1C[C@@H]2C[C@H](CCc3nnn[nH]3)CC[C@@H]2CN1 | – | > 100 µM | – | > 100 µM | – | – | – | > 100 µM | > 100 µM | – | – | – | – | – |
| O=C(O)[C@@H]1C[C@H]2C[C@H](CCS(=O)(=O)O)CC[C@H]2CN1 | > 100 µM | > 100 µM | – | > 100 µM | – | – | > 100 µM | > 100 µM | > 100 µM | – | – | – | – | – |
| O=C(O)[C@@H]1C[C@H]2C[C@@H](CCc3nn[nH]n3)CC[C@H]2CN1 (racemic) [TEZAMPANEL ANHYDROUS] | – | – | – | – | – | – | – | – | – | – | – | 9 mg/kg | 3.6 mg/kg | 19.6 mg/kg |

Further compounds by falling IC50 [4], results first:

| IC50 [1] | IC50 [2] | IC50 [3] | IC50 [4] | IC50 [5] | IC50 [6] | IC50 [7] | IC50 [8] | IC50 [9] | IC50 [13] | SMILES | ED50 [10] | ED50 [11] | ED50 [12] | ED50 [14] |
| --- | --- | --- | --- | --- | --- | --- | --- | --- | --- | --- | --- | --- | --- | --- |
| 29.8 µM | > 100 µM | > 100 µM | 70.5 µM | > 100 µM | 62.2 µM | – | – | – | – | O=C(O)[C@@H]1C[C@H]2C[C@H](CSc3nn[nH]n3)CC[C@H]2CN1 (stereo in doubt; (-)28) | – | – | – | – |
| – | 87 µM | – | 31.5 µM | – | – | – | 21.9 µM | 28.9 µM | – | O=C(O)[C@@H]1C[C@H]2C[C@H](CCc3nnn[nH]3)CC[C@H]2CN1 (stereo in doubt; (+)49) | – | – | – | – |
| > 10 µM | > 100 µM | > 31.6 µM | 22.1 µM | 19.8 µM | > 100 µM | – | – | – | – | O=C(O)[C@H]1C[C@@H]2C[C@H](CSc3nn[nH]n3)CC[C@@H]2CN1 | – | – | – | – |
| 12.1 µM | 28.1 µM | – | 14 µM | – | – | – | 1.8 µM | – | – | O=C(O)[C@@H]1C[C@H]2C[C@@H](CCc3nn[nH]n3)CC[C@H]2CN1 [TEZAMPANEL ANHYDROUS] | – | – | – | – |
| > 10 µM | 16.7 µM | – | 12.9 µM | – | – | – | – | – | Agonist | O=C(O)[C@@H]1C[C@H]2C[C@@H](Cn3nnnc3S)CC[C@H]2CN1 (racemic) | – | – | – | – |
| 47.9 µM | 37.3 µM | – | 4.9 µM | 6.1 µM | > 100 µM | – | – | – | – | O=C(O)[C@@H]1C[C@H]2C[C@H](CSc3nn[nH]n3)CC[C@H]2CN1 (stereo in doubt; (+/-)28) | – | – | – | – |
| 18.1 µM | 15.7 µM | > 31.6 µM | 0.6 µM | 1.4 µM | 22.9 µM | – | – | – | – | O=C(O)[C@@H]1C[C@H]2C[C@@H](CSc3nn[nH]n3)CC[C@H]2CN1 | 20.1 mg/kg | 8.5 mg/kg | 8.1 mg/kg | – |
